Reference: ChEMBL document CHEMBL1177699, “Identification and functional characterization of a stable, centrally active derivative of the neurotensin (8-13) fragment as a potential first-in-class analgesic” (J Med Chem, 2010)
Numbered stars: 1 amine (or outer) side, 2 acyl side, 3 side chain; on linkers, the order of the positions; unused ones are H or OH. Square brackets hold non-standard residues; d marks the D form. Peptide text beside a SMILES is read from it. * marks the point of attachment. Hexanoyl(6-NMe3+) = C[N+](C)(C)CCCCCC(=O)*; Pentanoyl(5-guanidino) = NC(N)=NCCCCC(=O)*; Ava(2S-Me) = C[C@@H](CCCN[*:1])C(=O)[*:2]; X30 = C[C@@H](CCCCC[N+](C)(C)C)C(=O)*; X21 = CC/N=C(\NCC)NCCC[C@H](C)C(=O)*; X27 = C[C@@H](CCCN1CCN(C)C1=N)C(=O)*; X9 = C[C@@H](CCCC[N+](C)(C)C)C(=O)*; X28 = C/N=C(\NC)NCCC[C@H](C)C(=O)*; NMe5Ava = CN(CCCCC(=O)[*:2])[*:1]; X17 = C[C@@H](CCCN1CCNC1=N)C(=O)*; X25 = C[C@@H](CCCNC1=NCCN1)C(=O)*; X23 = CCNC(=N)NCCC[C@H](C)C(=O)*; X14 = CNC(=N)NCCC[C@H](C)C(=O)*; X8 = C[C@@H](CCCNC(=N)N)C(=O)*; X13 = CC/N=C(\NCC)NCCCCC(=O)*; X4 = C[C@@H](CCCCN(C)C)C(=O)*; Tle = CC(C)(C)[C@H](N)C(=O)O; X5 = CCN1CCN(CCCCC(=O)*)C1=N; X11 = C[C@@H](CCCCCN)C(=O)*; X12 = CNCCCCC[C@H](C)C(=O)*; X22 = C[N+](C)(C)CCCCC(=O)*; X15 = O=C(CCCCNC1=NCCCN1)*; X24 = C[C@@H](CCCCN)C(=O)*; X26 = CNCCCC[C@H](C)C(=O)*; X18 = N=C1NCCN1CCCCC(=O)*; X2 = O=C(CCCCNC1=NCCN1)*; X20 = CNC(=N)NCCCCC(=O)*; X3 = CNCCC[C@H](C)C(=O)*; X16 = CN(C)CCCCCCC(=O)*; X19 = CN(C)CCCCC(=O)*; Ahp = NCCCCCCC(=O)O; X29 = CNCCCCCC(=O)*; X6 = CNCCCCCCC(=O)*; Ahx = NCCCCCC(=O)O; Ava = NCCCCC(=O)O

Assays:
Rattus norvegicus [1] = assay: Analgesic activity in ip dosed Sprague-Dawley rat assessed as paw withdrawal latency by hot plate assay; type: functional
How it was run: (§1)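 Male Sprague-Dawley rats (240–280 g), 10 mg/kg i.p. (morphine 5 mg/kg, saline controls). Hotplate held at 53.0±0.2°C; latency to hind-paw lift, nibble or shake at serial time points, 30 s cut-off. %MPE from pre- and post-drug latencies; endpoints are maximal %MPE, duration at 100% MPE and area under the response curve. n ≥ 6.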

Rattus norvegicus [2] = assay: Analgesic activity in Sprague-Dawley rat assessed as maximal possible effect paw at 10 mg/kg, ip by hot plate assay; type: functional; settings: route intraperitoneal; how it was run: as §1

Row | Compound | Duration at 100% MPE (Rattus norvegicus [1]) [min] | MPE (Rattus norvegicus [2]) [%]
1 | CC/N=C(\NCC)NCCCCC(=O)N[C@@H](CCCNC(=N)N)C(=O)N1CCC[C@H]1C(=O)N[C@@H](Cc1ccc(O)cc1)C(=O)N[C@H](C(=O)N[C@@H](CC(C)C)C(=O)O)C(C)(C)C (X13-RPY[Tle]L-OH) | 15 | 95.68
2 | CC(C)C[C@H](NC(=O)[C@@H](NC(=O)[C@H](Cc1ccc(O)cc1)NC(=O)[C@@H]1CCCN1C(=O)[C@H](CCCNC(=N)N)NC(=O)CCCCN)C(C)(C)C)C(=O)O (H-[Ava]RPY[Tle]L-OH) | 0 | 51.69
3 | CNCCC[C@H](C)C(=O)N[C@@H](CCCNC(=N)N)C(=O)N1CCC[C@H]1C(=O)N[C@@H](Cc1ccc(O)cc1)C(=O)N[C@H](C(=O)N[C@@H](CC(C)C)C(=O)O)C(C)(C)C (X3-RPY[Tle]L-OH) | 0 | 82.4
4 | CC(C)C[C@H](NC(=O)[C@@H](NC(=O)[C@H](Cc1ccc(O)cc1)NC(=O)[C@@H]1CCCN1C(=O)[C@H](CCCNC(=N)N)NC(=O)[C@@H](C)CCCNC1=NCCN1)C(C)(C)C)C(=O)O (X25-RPY[Tle]L-OH) | 0 | 79.31
5 | CC(C)C[C@H](NC(=O)[C@@H](NC(=O)[C@H](Cc1ccc(O)cc1)NC(=O)[C@@H]1CCCN1C(=O)[C@H](CCCNC(=N)N)NC(=O)CCCCN1CCNC1=N)C(C)(C)C)C(=O)O (X18-RPY[Tle]L-OH) | 0 | 82.8
6 | CC(C)C[C@H](NC(=O)[C@@H](NC(=O)[C@H](Cc1ccc(O)cc1)NC(=O)[C@@H]1CCCN1C(=O)[C@H](CCCNC(=N)N)NC(=O)CCCCN(C)C)C(C)(C)C)C(=O)O (X19-RPY[Tle]L-OH) | 90 | 100
7 | CNCCCC[C@H](C)C(=O)N[C@@H](CCCNC(=N)N)C(=O)N1CCC[C@H]1C(=O)N[C@@H](Cc1ccc(O)cc1)C(=O)N[C@H](C(=O)N[C@@H](CC(C)C)C(=O)O)C(C)(C)C (X26-RPY[Tle]L-OH) | 0 | 55.8
8 | CC(C)C[C@H](NC(=O)[C@@H](NC(=O)[C@H](Cc1ccc(O)cc1)NC(=O)[C@@H]1CCCN1C(=O)[C@H](CCCNC(=N)N)NC(=O)[C@@H](C)CCCN1CCN(C)C1=N)C(C)(C)C)C(=O)O (X27-RPY[Tle]L-OH) | 0 | 76.07
9 | CNC(=N)NCCC[C@H](C)C(=O)N[C@@H](CCCNC(=N)N)C(=O)N1CCC[C@H]1C(=O)N[C@@H](Cc1ccc(O)cc1)C(=O)N[C@H](C(=O)N[C@@H](CC(C)C)C(=O)O)C(C)(C)C (X14-RPY[Tle]L-OH) | 75 | 100
10 | CNCCCCCC(=O)N[C@@H](CCCNC(=N)N)C(=O)N1CCC[C@H]1C(=O)N[C@@H](Cc1ccc(O)cc1)C(=O)N[C@H](C(=O)N[C@@H](CC(C)C)C(=O)O)C(C)(C)C (X29-RPY[Tle]L-OH) | 30 | 100
11 | CC(C)C[C@H](NC(=O)[C@@H](NC(=O)[C@H](Cc1ccc(O)cc1)NC(=O)[C@@H]1CCCN1C(=O)[C@H](CCCNC(=N)N)NC(=O)[C@@H](C)CCCCC[N+](C)(C)C)C(C)(C)C)C(=O)O.[Cl-] (X30-RPY[Tle]L-OH) | 0 | 19.9
12 | CC(C)C[C@H](NC(=O)[C@@H](NC(=O)[C@H](Cc1ccc(O)cc1)NC(=O)[C@@H]1CCCN1C(=O)[C@H](CCCNC(=N)N)NC(=O)CCCCC[N+](C)(C)C)C(C)(C)C)C(=O)O.[Cl-] ({Hexanoyl(6-NMe3+)}-RPY[Tle]L-OH) | 0 | 84
13 | CNCCCCCCC(=O)N[C@@H](CCCNC(=N)N)C(=O)N1CCC[C@H]1C(=O)N[C@@H](Cc1ccc(O)cc1)C(=O)N[C@H](C(=O)N[C@@H](CC(C)C)C(=O)O)C(C)(C)C (X6-RPY[Tle]L-OH) | 0 | 59.32
14 | CC(C)C[C@H](NC(=O)[C@@H](NC(=O)[C@H](Cc1ccc(O)cc1)NC(=O)[C@@H]1CCCN1C(=O)[C@H](CCCNC(=N)N)NC(=O)[C@@H](C)CCCN1CCNC1=N)C(C)(C)C)C(=O)O (X17-RPY[Tle]L-OH) | 0 | 55
15 | CC(C)C[C@H](NC(=O)[C@@H](NC(=O)[C@H](Cc1ccc(O)cc1)NC(=O)[C@@H]1CCCN1C(=O)[C@H](CCCNC(=N)N)NC(=O)[C@@H](C)CCCN)C(C)(C)C)C(=O)O ({Ava(2S-Me)}-RPY[Tle]L-OH) | 0 | 89.4
16 | CC(C)C[C@H](NC(=O)[C@@H](NC(=O)[C@H](Cc1ccc(O)cc1)NC(=O)[C@@H]1CCCN1C(=O)[C@H](CCCNC(=N)N)NC(=O)CCCCCN)C(C)(C)C)C(=O)O (H-[Ahx]RPY[Tle]L-OH) | 0 | 48
17 | CC(C)C[C@H](NC(=O)[C@@H](NC(=O)[C@H](Cc1ccc(O)cc1)NC(=O)[C@@H]1CCCN1C(=O)[C@H](CCCNC(=N)N)NC(=O)CCCCCCN(C)C)C(C)(C)C)C(=O)O (X16-RPY[Tle]L-OH) | 0 | 29

Row | Compound | Duration at 100% MPE (Rattus norvegicus [1]) [min] | MPE (Rattus norvegicus [2]) [%]
18 | CC(C)C[C@H](NC(=O)[C@@H](NC(=O)[C@H](Cc1ccc(O)cc1)NC(=O)[C@@H]1CCCN1C(=O)[C@H](CCCNC(=N)N)NC(=O)CCCCNC1=NCCCN1)C(C)(C)C)C(=O)O (X15-RPY[Tle]L-OH) | 0 | 79.62
19 | CC/N=C(\NCC)NCCC[C@H](C)C(=O)N[C@@H](CCCNC(=N)N)C(=O)N1CCC[C@H]1C(=O)N[C@@H](Cc1ccc(O)cc1)C(=O)N[C@H](C(=O)N[C@@H](CC(C)C)C(=O)O)C(C)(C)C (X21-RPY[Tle]L-OH) | 0 | 10
20 | CCN1CCN(CCCCC(=O)N[C@@H](CCCNC(=N)N)C(=O)N2CCC[C@H]2C(=O)N[C@@H](Cc2ccc(O)cc2)C(=O)N[C@H](C(=O)N[C@@H](CC(C)C)C(=O)O)C(C)(C)C)C1=N (X5-RPY[Tle]L-OH) | 0 | 80.48
21 | CNC(=N)NCCCCC(=O)N[C@@H](CCCNC(=N)N)C(=O)N1CCC[C@H]1C(=O)N[C@@H](Cc1ccc(O)cc1)C(=O)N[C@H](C(=O)N[C@@H](CC(C)C)C(=O)O)C(C)(C)C (X20-RPY[Tle]L-OH) | 75 | 100
22 | C/N=C(\NC)NCCC[C@H](C)C(=O)N[C@@H](CCCNC(=N)N)C(=O)N1CCC[C@H]1C(=O)N[C@@H](Cc1ccc(O)cc1)C(=O)N[C@H](C(=O)N[C@@H](CC(C)C)C(=O)O)C(C)(C)C (X28-RPY[Tle]L-OH) | 0 | 63.3
23 | CC(C)C[C@H](NC(=O)[C@@H](NC(=O)[C@H](Cc1ccc(O)cc1)NC(=O)[C@@H]1CCCN1C(=O)[C@H](CCCNC(=N)N)NC(=O)[C@@H](C)CCCCCN)C(C)(C)C)C(=O)O (X11-RPY[Tle]L-OH) | 45 | 100
24 | CCNC(=N)NCCC[C@H](C)C(=O)N[C@@H](CCCNC(=N)N)C(=O)N1CCC[C@H]1C(=O)N[C@@H](Cc1ccc(O)cc1)C(=O)N[C@H](C(=O)N[C@@H](CC(C)C)C(=O)O)C(C)(C)C (X23-RPY[Tle]L-OH) | 0 | 74.48
25 | CNCCCCC[C@H](C)C(=O)N[C@@H](CCCNC(=N)N)C(=O)N1CCC[C@H]1C(=O)N[C@@H](Cc1ccc(O)cc1)C(=O)N[C@H](C(=O)N[C@@H](CC(C)C)C(=O)O)C(C)(C)C (X12-RPY[Tle]L-OH) | 75 | 100
26 | CNCCCCC(=O)N[C@@H](CCCNC(=N)N)C(=O)N1CCC[C@H]1C(=O)N[C@@H](Cc1ccc(O)cc1)C(=O)N[C@H](C(=O)N[C@@H](CC(C)C)C(=O)O)C(C)(C)C (NMe5Ava-RPY[Tle]L-OH) | 120 | 100
27 | CC(C)C[C@H](NC(=O)[C@@H](NC(=O)[C@H](Cc1ccc(O)cc1)NC(=O)[C@@H]1CCCN1C(=O)[C@H](CCCNC(=N)N)NC(=O)CCCCCCN)C(C)(C)C)C(=O)O (H-[Ahp]RPY[Tle]L-OH) | 60 | 100
28 | CC(C)C[C@H](NC(=O)[C@@H](NC(=O)[C@H](Cc1ccc(O)cc1)NC(=O)[C@@H]1CCCN1C(=O)[C@H](CCCNC(=N)N)NC(=O)[C@@H](C)CCCC[N+](C)(C)C)C(C)(C)C)C(=O)O.[Cl-] (X9-RPY[Tle]L-OH) | 15 | 67.2
29 | CC(C)C[C@H](NC(=O)[C@@H](NC(=O)[C@H](Cc1ccc(O)cc1)NC(=O)[C@@H]1CCCN1C(=O)[C@H](CCCNC(=N)N)NC(=O)CCCC[N+](C)(C)C)C(C)(C)C)C(=O)O.[Cl-] (X22-RPY[Tle]L-OH) | 60 | 100
30 | CC(C)C[C@H](NC(=O)[C@@H](NC(=O)[C@H](Cc1ccc(O)cc1)NC(=O)[C@@H]1CCCN1C(=O)[C@H](CCCNC(=N)N)NC(=O)[C@@H](C)CCCCN)C(C)(C)C)C(=O)O (X24-RPY[Tle]L-OH) | 0 | 86
31 | CC(C)C[C@H](NC(=O)[C@@H](NC(=O)[C@H](Cc1ccc(O)cc1)NC(=O)[C@@H]1CCCN1C(=O)[C@H](CCCNC(=N)N)NC(=O)[C@@H](C)CCCNC(=N)N)C(C)(C)C)C(=O)O (X8-RPY[Tle]L-OH) | 0 | 48.52
32 | CC(C)C[C@H](NC(=O)[C@@H](NC(=O)[C@H](Cc1ccc(O)cc1)NC(=O)[C@@H]1CCCN1C(=O)[C@H](CCCNC(=N)N)NC(=O)CCCCNC1=NCCN1)C(C)(C)C)C(=O)O (X2-RPY[Tle]L-OH) | 0 | 76.4
33 | CC(C)C[C@H](NC(=O)[C@@H](NC(=O)[C@H](Cc1ccc(O)cc1)NC(=O)[C@@H]1CCCN1C(=O)[C@H](CCCNC(=N)N)NC(=O)CCCCNC(=N)N)C(C)(C)C)C(=O)O ({Pentanoyl(5-guanidino)}-RPY[Tle]L-OH) | 0 | 50.86
34 | CC(C)C[C@H](NC(=O)[C@@H](NC(=O)[C@H](Cc1ccc(O)cc1)NC(=O)[C@@H]1CCCN1C(=O)[C@H](CCCNC(=N)N)NC(=O)[C@@H](C)CCCCN(C)C)C(C)(C)C)C(=O)O (X4-RPY[Tle]L-OH) | 0 | 84.9
